What was measured:
[1] = molecular target: T1, Acetylcholinesterase (Homo sapiens, UniProt P22303); assay: In vitro inhibitory concentration against purified Acetylcholinesterase of human erythrocytes
[2] = molecular target: T1, Acetylcholinesterase; assay: In vitro inhibitory concentration against purified Acetylcholinesterase of human erythrocytes; value ranges from 224-1012
[3] = molecular target: T2, Butyrylcholinesterase (Equus caballus, UniProt Q9N1N9); assay: In vitro inhibitory concentration against Butyrylcholinesterase of horse serum; value ranges from 0.25-0.40
T2 sequence (Q9N1N9 whole entry): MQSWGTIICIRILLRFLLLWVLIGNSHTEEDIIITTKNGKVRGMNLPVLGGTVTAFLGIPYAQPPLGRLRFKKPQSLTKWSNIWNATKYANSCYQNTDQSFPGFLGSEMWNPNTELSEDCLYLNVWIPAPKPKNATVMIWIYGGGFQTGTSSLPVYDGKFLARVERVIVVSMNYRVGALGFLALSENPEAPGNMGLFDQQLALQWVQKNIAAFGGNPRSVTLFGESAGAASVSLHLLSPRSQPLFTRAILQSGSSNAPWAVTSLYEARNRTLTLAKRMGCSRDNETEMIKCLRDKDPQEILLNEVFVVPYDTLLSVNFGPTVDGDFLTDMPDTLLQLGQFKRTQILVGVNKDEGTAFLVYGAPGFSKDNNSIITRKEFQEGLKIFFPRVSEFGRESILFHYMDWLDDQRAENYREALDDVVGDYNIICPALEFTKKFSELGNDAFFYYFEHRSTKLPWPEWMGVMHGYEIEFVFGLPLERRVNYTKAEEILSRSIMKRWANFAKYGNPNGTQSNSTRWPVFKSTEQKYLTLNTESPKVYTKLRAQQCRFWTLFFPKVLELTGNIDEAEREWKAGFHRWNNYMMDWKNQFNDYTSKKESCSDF
Summary of the method: (§1)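 Ellman assay followed, with 200 µM butyrylthiocholine as substrate. Runs were in triplicate with four-point dose-response curves. IC50 and fiducial limits came from log concentration versus % inhibition.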

[4] = molecular target: T1, Acetylcholinesterase; assay: In vitro inhibitory concentration against purified Acetylcholinesterase of human erythrocytes; value ranges from 11.9-128
[5] = molecular target: T2, Butyrylcholinesterase; assay: In vitro inhibitory concentration against Butyrylcholinesterase of horse serum; value ranges from 0.8-3.2
[6] = molecular target: T3, Amine oxidase [flavin-containing] A (Rattus norvegicus, UniProt P21396); assay: In vitro inhibitory concentration against Monoamine oxidase A of rat brain homogenates; value ranges from 190-310; format: tissue-based
T3 sequence (P21396 whole entry): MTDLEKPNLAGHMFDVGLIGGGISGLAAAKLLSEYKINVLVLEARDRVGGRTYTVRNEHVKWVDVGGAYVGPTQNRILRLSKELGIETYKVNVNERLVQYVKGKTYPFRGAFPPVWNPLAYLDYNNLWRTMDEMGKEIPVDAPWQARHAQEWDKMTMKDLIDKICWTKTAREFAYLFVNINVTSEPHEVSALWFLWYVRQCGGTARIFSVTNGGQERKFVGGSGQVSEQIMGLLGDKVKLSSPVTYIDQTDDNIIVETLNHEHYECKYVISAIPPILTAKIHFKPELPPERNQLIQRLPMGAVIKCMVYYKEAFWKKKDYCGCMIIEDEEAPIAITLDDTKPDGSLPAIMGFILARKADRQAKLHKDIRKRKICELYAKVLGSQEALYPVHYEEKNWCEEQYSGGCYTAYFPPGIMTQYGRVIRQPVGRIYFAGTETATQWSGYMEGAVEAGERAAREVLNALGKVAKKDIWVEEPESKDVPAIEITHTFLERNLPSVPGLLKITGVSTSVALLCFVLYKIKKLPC

[7] = molecular target: T4, Amine oxidase [flavin-containing] B (Rattus norvegicus, UniProt P19643); assay: In vitro inhibitory concentration against Monoamine oxidase B of rat brain homogenates; format: tissue-based
T4 sequence (P19643 whole entry): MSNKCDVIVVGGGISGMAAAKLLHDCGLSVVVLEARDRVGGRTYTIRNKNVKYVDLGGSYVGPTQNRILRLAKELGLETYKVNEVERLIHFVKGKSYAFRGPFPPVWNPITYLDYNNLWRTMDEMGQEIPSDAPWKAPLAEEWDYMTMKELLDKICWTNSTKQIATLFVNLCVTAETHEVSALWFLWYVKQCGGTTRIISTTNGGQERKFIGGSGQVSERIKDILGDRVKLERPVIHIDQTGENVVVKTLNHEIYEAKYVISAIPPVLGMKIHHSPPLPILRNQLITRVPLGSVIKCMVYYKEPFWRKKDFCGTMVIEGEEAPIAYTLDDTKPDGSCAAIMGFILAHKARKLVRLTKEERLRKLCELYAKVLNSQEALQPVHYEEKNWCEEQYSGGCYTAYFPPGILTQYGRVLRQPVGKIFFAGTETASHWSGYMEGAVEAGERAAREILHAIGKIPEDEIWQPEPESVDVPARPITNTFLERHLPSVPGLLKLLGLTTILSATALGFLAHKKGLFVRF

[8] = molecular target: T2, Butyrylcholinesterase; assay: In vitro inhibitory concentration against Butyrylcholinesterase of horse serum; value ranges from 0.85-1.96; summary of the method: as §1
[9] = molecular target: T1, Acetylcholinesterase; assay: In vitro inhibitory concentration against purified Acetylcholinesterase of human erythrocytes; value ranges from […]-[…]
[10] = molecular target: T4, Amine oxidase [flavin-containing] B; assay: In vitro inhibitory concentration against Monoamine oxidase B of rat brain homogenates; value ranges from 90-260
[11] = molecular target: T2, Butyrylcholinesterase; assay: In vitro inhibitory concentration against Butyrylcholinesterase of horse serum; value ranges from 0.016-0.021; summary of the method: as §1
[12] = molecular target: T3, Amine oxidase [flavin-containing] A; assay: In vitro inhibitory concentration against Monoamine oxidase A of rat brain homogenates; value ranges from 0.72-0.97; format: tissue-based
[13] = molecular target: T1, Acetylcholinesterase
[14] = molecular target: T3, Amine oxidase [flavin-containing] A; assay: In vitro inhibitory concentration against Monoamine oxidase A of rat brain homogenates; value ranges from 290-920; format: tissue-based
[15] = molecular target: T3, Amine oxidase [flavin-containing] A; assay: In vitro inhibitory concentration against Monoamine oxidase A of rat brain homogenates; value ranges from 260-420; format: tissue-based
[16] = molecular target: T4, Amine oxidase [flavin-containing] B; assay: In vitro inhibitory concentration against Monoamine oxidase B of rat brain homogenates; value ranges from 590-900
[17] = molecular target: T1, Acetylcholinesterase; assay: In vitro inhibitory concentration against purified Acetylcholinesterase of human erythrocytes; value ranges from 28.1-58.3
[18] = molecular target: T2, Butyrylcholinesterase; assay: In vitro inhibitory concentration against Butyrylcholinesterase of horse serum; value ranges from 4.9-11.2; summary of the method: as §1
[19] = molecular target: T1, Acetylcholinesterase; remark: listed apart in the source
[20] = molecular target: T1, Acetylcholinesterase; assay: In vitro inhibitory concentration against purified Acetylcholinesterase of human erythrocytes; value ranges from 1.28-3.30
[21] = molecular target: T2, Butyrylcholinesterase; assay: In vitro inhibitory concentration against Butyrylcholinesterase of horse serum; value ranges from 0.99-1.91; summary of the method: as §1
[22] = molecular target: T3, Amine oxidase [flavin-containing] A; assay: In vitro inhibitory concentration against Monoamine oxidase A of rat brain homogenates; value ranges from 7.6-12.5; format: tissue-based
[23] = molecular target: T2, Butyrylcholinesterase; assay: In vitro inhibitory concentration against Butyrylcholinesterase of horse serum; value ranges from 0.009-0.024; summary of the method: as §1
[24] = molecular target: T1, Acetylcholinesterase; assay: In vitro inhibitory concentration against purified Acetylcholinesterase of human erythrocytes; value ranges from 0.008-0.012
[25] = molecular target: T3, Amine oxidase [flavin-containing] A; assay: In vitro inhibitory concentration against Monoamine oxidase A of rat brain homogenates; value ranges from 29-44; format: tissue-based
[26] = molecular target: T1, Acetylcholinesterase; assay: In vitro inhibitory concentration against purified Acetylcholinesterase of human erythrocytes; value ranges from 5.5-45.9
[27] = molecular target: T4, Amine oxidase [flavin-containing] B; assay: In vitro inhibitory concentration against Monoamine oxidase B of rat brain homogenates; value ranges from 6-350
[28] = molecular target: T1, Acetylcholinesterase; assay: In vitro inhibitory concentration against purified Acetylcholinesterase of human erythrocytes; value ranges from 0.49-0.58
[29] = molecular target: T2, Butyrylcholinesterase; assay: In vitro inhibitory concentration against Butyrylcholinesterase of horse serum; value ranges from 2.1-4.1; summary of the method: as §1
[30] = molecular target: T1, Acetylcholinesterase; assay: In vitro inhibitory concentration against purified Acetylcholinesterase of human erythrocytes; value ranges from 1.7-6.4
[31] = Bimolecular rate constant for carbamoylation of ACHE; format: ADME
Summary of the method: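 Human erythrocyte AChE preincubated with inhibitor at 37 °C in 0.1 M phosphate buffer, pH 7.4, under Ellman conditions with 200 µM […]. Pseudo-first-order rate constants (k_obs) for progressive inhibition were obtained at 4-5 inhibitor concentrations. The apparent bimolecular carbamylation constant k_i was calculated from these.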

T1 sequence (P22303 whole entry): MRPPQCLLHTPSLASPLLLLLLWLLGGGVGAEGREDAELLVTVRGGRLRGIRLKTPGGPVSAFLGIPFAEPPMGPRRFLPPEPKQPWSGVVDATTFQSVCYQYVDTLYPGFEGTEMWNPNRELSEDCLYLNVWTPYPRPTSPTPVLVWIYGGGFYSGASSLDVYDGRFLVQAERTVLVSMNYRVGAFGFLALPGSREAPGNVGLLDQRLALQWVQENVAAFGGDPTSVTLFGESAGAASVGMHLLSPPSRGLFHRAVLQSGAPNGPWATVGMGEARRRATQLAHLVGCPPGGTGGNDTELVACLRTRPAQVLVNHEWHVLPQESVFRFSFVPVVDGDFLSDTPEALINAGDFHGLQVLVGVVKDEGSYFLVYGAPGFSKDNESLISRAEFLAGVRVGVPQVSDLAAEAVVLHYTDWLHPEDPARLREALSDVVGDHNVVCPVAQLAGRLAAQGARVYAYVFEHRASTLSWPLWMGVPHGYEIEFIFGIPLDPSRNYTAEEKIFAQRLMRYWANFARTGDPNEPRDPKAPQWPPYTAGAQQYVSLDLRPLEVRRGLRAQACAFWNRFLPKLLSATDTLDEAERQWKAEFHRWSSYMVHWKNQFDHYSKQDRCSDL

C#CCN(C)C1CCc2cccc(OC(=O)N(C)CCC)c21 (stereo not drawn)
IC50 [1]: > 1000 µM

C#CCNC1CCc2cccc(OC(=O)N(C)CC)c21 (stereo not drawn)
IC50 [2]: 525 µM | IC50 [3]: 0.31 µM

C#CCNC1CCc2ccc(OC(=O)N(C)CC)cc21 (stereo not drawn)
IC50 [4]: 47 µM | IC50 [5]: 1.5 µM | IC50 [6]: 250 µM | IC50 [7]: > 1000 µM

CNC1CCc2ccc(OC(=O)N(C)C)cc21 (stereo not drawn)
IC50 [8]: 0.95 µM | IC50 [9]: 1.07 µM

C#CCNC1CCc2c(OC(=O)N(C)CC)cccc21 (stereo not drawn)
IC50 [10]: 150 µM | IC50 [11]: 0.019 µM | IC50 [12]: 0.83 µM | IC50 [13]: 2.15 µM

CCNC1CCc2ccc(OC(=O)N(C)C)cc21 (stereo not drawn)
IC50 [14]: 500 µM | IC50 [9]: 24.5 µM

C#CCN(C)C1CCc2cccc(OC(=O)N(C)C)c21 (stereo not drawn)
IC50 [15]: 330 µM | IC50 [16]: 730 µM

CCN(C)C(=O)Oc1ccc2c(c1)C(NC)CC2 (stereo not drawn)
IC50 [17]: 38.6 µM

C#CCN(C)C1CCc2ccc(OC(=O)N(C)CCC)cc21 (stereo not drawn)
IC50 [1]: > 1000 µM

C#CCNC1CCc2ccc(OC(=O)N(C)c3ccc(OC)cc3)cc21 (stereo not drawn)
IC50 [18]: 6.4 µM | IC50 [19]: 0.86 µM

C#CCNC1CCc2ccc(OC(=O)NCC)cc21 (stereo not drawn)
IC50 [9]: 13.7 µM

C#CCNC1CCc2ccc(OC(=O)N(C)Cc3ccccc3)cc21 (stereo not drawn)
IC50 [20]: 1.78 µM | IC50 [21]: 1.26 µM

C#CCN(C)C1CCc2ccc(OC(=O)N(C)CC)cc21 (stereo not drawn)
IC50 [1]: > 1300 µM

C#CCNC1CCc2ccc(OC(=O)N(CC)C3CCCCC3)cc21 (stereo not drawn)
IC50 [9]: 17.9 µM

CN(C)C(=O)Oc1cccc2c1CCC2N (stereo not drawn)
IC50 [22]: 9.8 µM | IC50 [23]: 0.014 µM | IC50 [24]: 0.009 µM | IC50 [7]: > 1000 µM

C#CCN(C)C1CCc2ccc(OC(=O)N(C)C)cc21 (stereo not drawn)
IC50 [25]: 36 µM | IC50 [26]: 12.9 µM | IC50 [27]: 47 µM

CCCCCCN(C)C(=O)Oc1ccc2c(c1)C(N)CC2 (stereo not drawn)
IC50 [28]: 0.53 µM

C#CCNC1CCc2cccc(OC(=O)N(C)C)c21 (stereo not drawn)
IC50 [29]: 2.8 µM | IC50 [30]: 2.5 µM

CNC1CCc2cccc(OC(=O)N(C)C)c21 (stereo not drawn)
IC50 [9]: 0.51 µM

CCN(C)C(=O)Oc1cccc([C@H](C)N(C)C)c1 [RIVASTIGMINE]
Bimolecular carbamoylation rate constant (ki) [31]: 23.87 M⁻¹ s⁻¹
